Measurements reported in paper PMC3304489 (Biochemical Journal, 2012).

System: MALT1
Test: Effect of buffer additives on MALT1 activity
Assay type: biochemical, human
Conditions: 50 mM Hepes, 100 mM NaCl, 0.9 M sodium citrate, pH 7.5, supplemented with additive (Figure 2C and results not shown)
Method in brief: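 Recombinant human MALT1, expressed in E. coli and Ni-NTA purified, used as full-length (150 nM) and as His-tagged catalytic domain (residues 329–566, 4 μM). Each was assayed in 50 mM Hepes, 100 mM NaCl, 0.9 M sodium citrate (pH 7.5) with the indicated additives. Experiments were repeated three times, and mean ± S.E.M. is reported.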

SMILES | effect of buffer additive on the activity of MALT1 (in words)
c1cnc2c(c1)ccc1cccnc12 [1,10-phenanthroline] | no substantial effect
O=C(O)CN(CCN(CC(=O)O)CC(=O)O)CC(=O)O [EDTA] | no substantial effect
[Ca+2].[Cl-].[Cl-] [CaCl2] | no substantial effect
O[C@@H](CS)[C@@H](O)CS (racemic) [DTT, dithiothreitol] | activity was enhanced
